Measurements: ChEMBL document CHEMBL3997841, “Continued optimization of the M5 NAM ML375: Discovery of VU6008667, an M5 NAM with high CNS penetration and a desired short half-life in rat for addiction studies” (Bioorg Med Chem Lett, 2017)
pIC50: −log10 of the molar value. Values after ≈ are worked out from the molar mass of the structure shown.

What was measured:
[1] = target: T1, Muscarinic acetylcholine receptor M5 (Homo sapiens, UniProt P08912); experiment: Negative allosteric modulation of human M5 receptor expressed in CHO cells assessed as inhibition of acetyl choline-induced calcium mobilization preincubated for 150 secs followed by acetyl choline addition by Fluo-4-AM dye based fluorescence assay; assay type: functional, cell-based; conditions: for pIC50: read-out: IC50; for IC50: read-out: pIC50 (converted)
T1 sequence (P08912 whole entry): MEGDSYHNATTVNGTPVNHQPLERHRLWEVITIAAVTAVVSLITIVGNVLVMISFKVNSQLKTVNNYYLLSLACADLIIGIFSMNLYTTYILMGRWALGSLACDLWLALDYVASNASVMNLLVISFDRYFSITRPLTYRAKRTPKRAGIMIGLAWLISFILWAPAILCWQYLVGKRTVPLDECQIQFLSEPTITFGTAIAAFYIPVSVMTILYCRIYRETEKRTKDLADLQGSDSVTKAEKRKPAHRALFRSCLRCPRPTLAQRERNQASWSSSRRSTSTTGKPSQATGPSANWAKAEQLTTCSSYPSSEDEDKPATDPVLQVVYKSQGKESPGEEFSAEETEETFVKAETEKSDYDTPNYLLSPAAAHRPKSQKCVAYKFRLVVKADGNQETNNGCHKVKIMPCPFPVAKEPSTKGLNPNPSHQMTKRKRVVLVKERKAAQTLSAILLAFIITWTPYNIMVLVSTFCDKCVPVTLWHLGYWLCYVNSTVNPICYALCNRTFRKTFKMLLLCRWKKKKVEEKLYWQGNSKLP
In short: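 Intracellular calcium mobilization in CHO cells stably transfected with human M5 receptor, run in the presence of an ACh EC80 concentration; values are means of at least three independent determinations, each performed in triplicate.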

[2] = (§1) Fraction unbound in human plasma at 5 uM after 4 hrs by LC-MS/MS based equilibrium dialysis method; assay type: ADME, cell-free
[3] = (§2) Fraction unbound in rat plasma at 5 uM after 4 hrs by LC-MS/MS based equilibrium dialysis method; assay type: ADME, cell-free
[4] = Clearance in rat plasma by LC/MS/MS analysis; assay type: ADME
[5] = Elimination half life in rat by LC-MS/MS analysis; assay type: ADME; conditions: in vivo, read-out: beta t1/2
[6] = target: T2, Muscarinic acetylcholine receptor M5 (Homo sapiens) (UniProt P08912); experiment: Negative allosteric modulation of human M5 receptor expressed in CHO cells assessed as inhibition of acetyl choline-induced calcium mobilization at 10 uM preincubated for 150 secs followed by acetyl choline addition by Fluo-4-AM dye based fluorescence assay relative to acetyl choline; values are per cent of control
T2 sequence (whole entry): T1 sequence (P08912 whole entry)

[7] = target: T3, Muscarinic acetylcholine receptor M5 (Rattus norvegicus, UniProt P08911); experiment: Negative allosteric modulation of rat M5 receptor expressed in CHO cells assessed as inhibition of acetyl choline-induced calcium mobilization preincubated for 150 secs followed by acetyl choline addition by Fluo-4-AM dye based fluorescence assay; assay type: functional, cell-based
T3 sequence (P08911 whole entry): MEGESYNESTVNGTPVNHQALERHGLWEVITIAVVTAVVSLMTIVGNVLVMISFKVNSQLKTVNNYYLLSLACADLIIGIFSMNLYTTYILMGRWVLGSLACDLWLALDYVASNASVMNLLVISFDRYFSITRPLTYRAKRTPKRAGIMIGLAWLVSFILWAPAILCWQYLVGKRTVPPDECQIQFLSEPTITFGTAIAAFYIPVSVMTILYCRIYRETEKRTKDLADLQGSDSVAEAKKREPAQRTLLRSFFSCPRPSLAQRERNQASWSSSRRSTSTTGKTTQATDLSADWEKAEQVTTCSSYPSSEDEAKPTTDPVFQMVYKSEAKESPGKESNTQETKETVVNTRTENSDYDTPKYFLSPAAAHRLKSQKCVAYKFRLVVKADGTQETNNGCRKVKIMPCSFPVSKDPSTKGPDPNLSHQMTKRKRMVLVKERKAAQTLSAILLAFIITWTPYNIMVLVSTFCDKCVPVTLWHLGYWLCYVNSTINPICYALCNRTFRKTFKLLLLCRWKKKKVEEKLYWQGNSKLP
In short: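 Calcium mobilization assay in CHO cells stably transfected with rat M5 receptor; data are means of at least three independent determinations done in triplicate.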

[8] = tested on: Plasma; experiment: as §1; assay type: ADME, cell-free; conditions: 4 h, 5 µM
[9] = tested on: Plasma; experiment: as §2; assay type: ADME, cell-free; conditions: 4 h, 5 µM
[10] = tested on: Brain; experiment: Fraction unbound in rat brain at 1 uM after 4 hrs by LC-MS/MS based equilibrium dialysis method; assay type: ADME, tissue-based
[11] = Volume of distribution at steady state in rat at 1 mg/kg, iv or 3 mg/kg, po by LC-MS/MS analysis; assay type: ADME, organism-based; conditions: in vivo, read-out: Vdss
[12] = Clearance in rat at 1 mg/kg, iv or 3 mg/kg, po by LC-MS/MS analysis; assay type: ADME, organism-based; conditions: in vivo
[13] = tested on: Rattus norvegicus; experiment: Oral bioavailability in rat at 3 mg/kg by LC-MS/MS analysis; assay type: ADME, organism-based; conditions: in vivo
[14] = target: T4, Muscarinic acetylcholine receptor M5 (Rattus norvegicus) (UniProt P08911); experiment: Negative allosteric modulation of rat M5 receptor expressed in CHO cells assessed as inhibition of acetyl choline-induced calcium mobilization at 10 uM preincubated for 150 secs followed by acetyl choline addition by Fluo-4-AM dye based fluorescence assay relative to acetyl choline; values are per cent of control
T4 sequence (whole entry): T3 sequence (P08911 whole entry)

[15] = Aqueous solubility of the compound; assay type: physicochemical; conditions: buffer
[16] = Selectivity ratio of IC50 for rat M5 receptor expressed in CHO cells to IC50 for human M5 receptor expressed in CHO cells; assay type: cell-based

Row | Structure (SMILES) | pIC50 [1] | fraction unbound at 4 h, 5 µM [2] | fraction unbound at 4 h, 5 µM [3] | clearance [4] [mL/min/kg] | half-life [5] [min] | residual activity [6] [%] | pIC50 [7] | Fu [8] | Fu [9] | Fu [10] | Vd [11] [L/kg] | clearance [12] [mL/min/kg] | F [13] [%] | residual activity [14] [%] | IC50 [1] [µM] | solubility [15] [mg/mL] | Ratio IC50 [16]
1 | O=C(c1ccc(F)c(F)c1)N1CCN2C(=O)c3ccccc3[C@@]12c1ccc(N2CCC(F)CC2)cc1 | 5.37 | < 0.01 | < 0.01 | > 70 | < 30 | 13.6 |  |  |  |  |  |  |  |  |  |  | 
2 | Cc1cc([C@@]23c4ccccc4C(=O)N2CCN3C(=O)c2ccc(F)c(F)c2)ccc1Cl |  |  |  |  |  |  | 5.80 | 0.006 | 0.014 | 0.003 | 7.4 | 82 | 17 | 2.6 |  |  | 
3 | O=C(c1ccc(F)c(F)c1)N1CCN2C(=O)c3ccccc3[C@@]12c1ccc(N2CCC(C(F)(F)F)CC2)cc1 | 5.47 | < 0.01 | < 0.01 | > 70 | < 30 | 3.2 |  |  |  |  |  |  |  |  |  |  | 
4 | CCOC(=O)N1CCN(c2ccc([C@@]34c5ccccc5C(=O)N3CCN4C(=O)c3ccc(F)c(F)c3)cc2)CC1 |  | < 0.01 | < 0.01 | > 70 | < 30 | 7.5 |  |  |  |  |  |  |  |  |  |  | 
5 | CC1Cc2ccccc2N1c1ccc([C@@]23c4ccccc4C(=O)N2CCN3C(=O)c2ccc(F)c(F)c2)cc1 (some centres not stated) | 5.34 | < 0.01 | < 0.01 | > 70 | < 30 | 27 |  |  |  |  |  |  |  |  | 4.47 |  | 
6 | O=C(c1ccc(F)c(F)c1)N1CCN2C(=O)c3ccccc3[C@@]12c1ccc(N2CCC(F)(F)CC2)cc1 | 5.74 | < 0.01 | < 0.01 | > 70 | < 30 | 3.1 |  |  |  |  |  |  |  |  |  | 10 (≈ 19.6 mM) | 2
7 | N#CC1CCCN(c2ccc([C@@]34c5ccccc5C(=O)N3CCN4C(=O)c3ccc(F)c(F)c3)cc2)C1 (some centres not stated) |  | < 0.01 | < 0.01 | > 70 | < 30 | 26.3 |  |  |  |  |  |  |  |  |  |  | 
8 | CC1CCCN(c2ccc([C@@]34c5ccccc5C(=O)N3CCN4C(=O)c3ccc(F)c(F)c3)cc2)C1 (some centres not stated) |  | < 0.01 | < 0.01 | > 70 | < 30 | 3.6 |  |  |  |  |  |  |  |  |  |  | 
9 | O=C(c1ccc(F)c(F)c1)N1CCN2C(=O)c3ccccc3[C@@]12c1ccc(N2CC[C@@H](F)C2)cc1 | 5.51 | < 0.01 | < 0.01 | > 70 | < 30 | 3.3 |  |  |  |  |  |  |  |  | 3.02 |  | 
10 | O=C(c1ccc(F)c(F)c1)N1CCN2C(=O)c3ccccc3[C@@]12c1ccc(N2CCCC(F)C2)cc1 (some centres not stated) | 5.20 | < 0.01 | < 0.01 | > 70 | < 30 | 6.9 |  |  |  |  |  |  |  |  |  |  | 
11 | O=C(c1ccc(F)c(F)c1)N1CCN2C(=O)c3ccccc3[C@@]12c1ccc(N2CCCC(F)(F)C2)cc1 | 5.84 | < 0.01 | < 0.01 | > 70 | < 30 | 3.1 |  |  |  |  |  |  |  |  |  | 10 (≈ 19.6 mM) | 2
12 | CN(c1ccc([C@@]23c4ccccc4C(=O)N2CCN3C(=O)c2ccc(F)c(F)c2)cc1)C1CCC1 |  | < 0.01 | < 0.01 | > 70 | < 30 | 2.6 |  |  |  |  |  |  |  |  |  | 10 (≈ 21.1 mM) | 
13 | O=C(c1ccc(F)c(F)c1)N1CCN2C(=O)c3ccccc3[C@@]12c1ccc(N2CCc3ccccc3C2)cc1 | 5.09 | < 0.01 | < 0.01 | > 70 | < 30 | 20.1 |  |  |  |  |  |  |  |  | 7.76 |  | 
14 | O=C(c1ccc(F)c(F)c1)N1CCN2C(=O)c3ccccc3[C@@]12c1ccc(N2CCCCC2C(F)(F)F)cc1 (some centres not stated) | 5.24 | < 0.01 | < 0.01 | > 70 | < 30 | 2.6 |  |  |  |  |  |  |  |  |  |  | 
15 | O=C(c1ccc(F)c(F)c1)N1CCN2C(=O)c3ccccc3[C@@]12c1ccc(N2CCC[C@H]2c2cccnc2)cc1 | 5.46 | < 0.01 | < 0.01 | > 70 | < 30 | 6 |  |  |  |  |  |  |  |  |  |  | 
16 | O=C(c1ccc(F)c(F)c1)N1CCN2C(=O)c3ccccc3[C@@]12c1ccc(NC2CCC2)cc1 | 5.16 | < 0.01 | < 0.01 | > 70 | < 30 | 25.5 |  |  |  |  |  |  |  |  | 6.76 |  | 
17 | O=C(c1ccc(F)c(F)c1)N1CCN2C(=O)c3ccccc3[C@@]12c1ccc(Cl)cc1 |  |  |  |  |  | 2.3 |  |  |  |  |  |  |  |  |  | < 0.01 | 
18 | O=C(c1ccc(F)c(F)c1)N1CCN2C(=O)c3ccccc3[C@@]12c1ccc(N2CCCCC2)cc1 | 5.22 | < 0.01 | < 0.01 | > 70 | < 30 | 10.5 |  |  |  |  |  |  |  |  |  |  | 
19 | O=C(c1ccc(F)c(F)c1)N1CCN2C(=O)c3ccccc3[C@@]12c1ccc(N2CC3(C2)CC(F)(F)C3)cc1 | < 5.00 | < 0.01 | < 0.01 | > 70 | < 30 | 26.2 |  |  |  |  |  |  |  |  |  |  | 
